Test results: article PMC6315297 (AIDS (London, England), 2013)
Peptide text beside a SMILES is read from it.

Molecular target: HLA-A*68:02 (Homo sapiens, UniProt P04439, A269V/D140Y/D185E/E176V/E277Q/E87N/F33Y/G231S/I121R/I166T/I218V/L180W/L300P/L318F/N151K/P208A/P217A/Q86R/R138H/R169H/S129P/T345S/V36M)
Experiment: HLA peptide binding assay
How it was run: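 Recombinant biotinylated HLA-A*68:02 heavy chain diluted to 2 nM in a mix of 30 nM β2m and peptide, folded 48 h at 18°C. Folded complexes detected by AlphaScreen with streptavidin donor beads and acceptor beads carrying the conformation-dependent anti-HLA-I antibody W6/32. Beads at final 5 μg/mL, incubated overnight at 18°C. Plates equilibrated to reader temperature 1 h before reading.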

## CC(C)[C@H](NC(=O)[C@H](Cc1ccc(O)cc1)NC(=O)[C@H](Cc1ccccc1)NC(=O)[C@@H](NC(=O)[C@@H](N)CCC(=O)O)[C@@H](C)O)C(=O)N[C@@H](CC(=O)O)C(=O)NCC(=O)N[C@@H](C)C(=O)O [ETFYVDGA] (H-ETFYVDGA-OH)
  Kd: 2 nM
